Assay results published in ChEMBL document CHEMBL5724801, “EUbOPEN Chemogenomics Library - Multiplex” (2024).
Where “and” joins values, the source holds several entries; their conditions need not be identical. Equal entries are not always repeated.

System: HEK-293T
Experiment: Multiplex assay against HEK293T
Format: toxicity, cell-based
Conditions: human
In short: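 Values for tubulin, mitochondrial-mass and membrane-permeability phenotypes are per cents of cells with healthy nuclei. These cells were identified by CellPathfinder machine-learning gating of live cells that had been stained at seeding with Hoechst33342, BioTracker Green Microtubule Cytoskeleton Dye, MitoTracker Red and Annexin V Alexa Fluor 680 and imaged on a CQ1 microscope at 37°C and 5% CO2 after compound addition. The gating first set Hoechst high-intensity objects apart from normal cells, then split normal cells into healthy, pyknosed or fragmented nuclei, and pyknosed cells into mitotic or apoptotic.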

[1] = 12 h, 1 µM, compound concentration 1 uM
[2] = 12 h, 10 µM, compound concentration 10 uM
[3] = 24 h, 1 µM, compound concentration 1 uM
[4] = 24 h, 10 µM, compound concentration 10 uM
[5] = 48 h, 1 µM, compound concentration 1 uM
[6] = 48 h, 10 µM, compound concentration 10 uM

Cc1ccc(C(C)(O)c2nc3ccccc3s2)c(C)c1 (stereo not drawn)
Population Apoptotic (%) [1]: 30% and 41% | Population Healthy Nuclei (%) [1]: 72% and 79% | Population Hoechst High Intensity Objects (%) [1]: 4% and 5% | Population Membrane Permeable-Phenotype (%) [1]: 1% and 0% | Population Mitochondria Different-Phenotype (%) [1]: 36% and 63% | Population Mitotic Cells (%) [1]: 70% and 58% | Population Normal (%) [1]: 95% and 94% | Population Pyknosed Nuclei (%) [1]: 8% and 16% | Population Tubulin-Different-Phenotype (%) [1]: 30% and 25% | Total Cell Count [1]: 483 and 308 | Population Apoptotic (%) [2]: 56% and 36% | Population Fragmented Nuclei (%) [2]: 5% and 7% | Population Healthy Nuclei (%) [2]: 82% and 78% | Population Hoechst High Intensity Objects (%) [2]: 8% and 7% | Population Membrane Permeable-Phenotype (%) [2]: 0% | Population Mitochondria Different-Phenotype (%) [2]: 62% and 72% | Population Mitotic Cells (%) [2]: 43% and 63% | Population Normal (%) [2]: 91% and 92% | Population Pyknosed Nuclei (%) [2]: 12% and 13% | Population Tubulin-Different-Phenotype (%) [2]: 44% and 25% | Total Cell Count [2]: 412 and 318 | Population Apoptotic (%) [3]: 26% and 32% | Population Fragmented Nuclei (%) [3]: 18% and 6% | Population Healthy Nuclei (%) [3]: 73% and 85% | Population Hoechst High Intensity Objects (%) [3]: 3% | Population Membrane Permeable-Phenotype (%) [3]: 1% and 0% | Population Mitochondria Different-Phenotype (%) [3]: 15% and 36% | Population Mitotic Cells (%) [3]: 73% and 67% | Population Normal (%) [3]: 96% | Population Pyknosed Nuclei (%) [3]: 8% and 7% | Population Tubulin-Different-Phenotype (%) [3]: 11% and 16% | Total Cell Count [3]: 645 and 447 | Population Apoptotic (%) [4]: 28% and 36% | Population Fragmented Nuclei (%) [4]: 6% and 10% | Population Healthy Nuclei (%) [4]: 82% and 78% | Population Hoechst High Intensity Objects (%) [4]: 8% and 6% | Population Membrane Permeable-Phenotype (%) [4]: 0% | Population Mitochondria Different-Phenotype (%) [4]: 42% and 63% | Population Mitotic Cells (%) [4]: 71% and 63% | Population Normal (%) [4]: 91% and 93% | Population Pyknosed Nuclei (%) [4]: 11% and 10% | Population Tubulin-Different-Phenotype (%) [4]: 34% and 23% | Total Cell Count [4]: 487 and 379 | Population Apoptotic (%) [5]: 17% and 34% | Population Fragmented Nuclei (%) [5]: 20% and 13% | Population Healthy Nuclei (%) [5]: 73% and 78% | Population Hoechst High Intensity Objects (%) [5]: 2% and 3% | Population Membrane Permeable-Phenotype (%) [5]: 1% | Population Mitochondria Different-Phenotype (%) [5]: 15% and 22% | Population Mitotic Cells (%) [5]: 82% and 65% | Population Normal (%) [5]: 97% and 96% | Population Pyknosed Nuclei (%) [5]: 5% and 8% | Population Tubulin-Different-Phenotype (%) [5]: 12% and 11% | Total Cell Count [5]: 964 and 621 | Population Apoptotic (%) [6]: 33% and 50% | Population Fragmented Nuclei (%) [6]: 14% and 13% | Population Healthy Nuclei (%) [6]: 76% and 80% | Population Hoechst High Intensity Objects (%) [6]: 2% and 3% | Population Membrane Permeable-Phenotype (%) [6]: 0% and 1% | Population Mitochondria Different-Phenotype (%) [6]: 28% and 33% | Population Mitotic Cells (%) [6]: 66% and 50% | Population Normal (%) [6]: 97% and 96% | Population Pyknosed Nuclei (%) [6]: 9% and 5% | Population Tubulin-Different-Phenotype (%) [6]: 18% and 13% | Total Cell Count [6]: 713 and 508

COCCn1c(C)c(C)s/c1=N\C(=O)C1C(C)(C)C1(C)C
Population Apoptotic (%) [1]: 37% and 41% | Population Fragmented Nuclei (%) [1]: 10% and 5% | Population Healthy Nuclei (%) [1]: 77% and 82% | Population Hoechst High Intensity Objects (%) [1]: 6% and 4% | Population Membrane Permeable-Phenotype (%) [1]: 0% | Population Mitochondria Different-Phenotype (%) [1]: 45% and 77% | Population Mitotic Cells (%) [1]: 62% and 58% | Population Normal (%) [1]: 93% and 95% | Population Pyknosed Nuclei (%) [1]: 12% | Population Tubulin-Different-Phenotype (%) [1]: 29% and 26% | Total Cell Count [1]: 335 and 304 | Population Apoptotic (%) [2]: 77% and 53% | Population Healthy Nuclei (%) [2]: 52% and 75% | Population Hoechst High Intensity Objects (%) [2]: 18% and 11% | Population Membrane Permeable-Phenotype (%) [2]: 0% | Population Mitochondria Different-Phenotype (%) [2]: 91% and 72% | Population Mitotic Cells (%) [2]: 22% and 46% | Population Normal (%) [2]: 81% and 88% | Population Pyknosed Nuclei (%) [2]: 13% and 16% | Population Tubulin-Different-Phenotype (%) [2]: 67% and 38% | Population Apoptotic (%) [3]: 19% and 35% | Population Fragmented Nuclei (%) [3]: 7% and 8% | Population Healthy Nuclei (%) [3]: 81% | Population Hoechst High Intensity Objects (%) [3]: 4% and 7% | Population Membrane Permeable-Phenotype (%) [3]: 0% | Population Mitochondria Different-Phenotype (%) [3]: 26% and 47% | Population Mitotic Cells (%) [3]: 80% and 64% | Population Normal (%) [3]: 95% and 92% | Population Pyknosed Nuclei (%) [3]: 11% and 10% | Population Tubulin-Different-Phenotype (%) [3]: 20% and 17% | Total Cell Count [3]: 447 and 383 | Population Apoptotic (%) [4]: 71% and 45% | Population Fragmented Nuclei (%) [4]: 30% and 11% | Population Healthy Nuclei (%) [4]: 61% and 75% | Population Hoechst High Intensity Objects (%) [4]: 15% and 7% | Population Membrane Permeable-Phenotype (%) [4]: 0% | Population Mitochondria Different-Phenotype (%) [4]: 53% and 62% | Population Mitotic Cells (%) [4]: 28% and 54% | Population Normal (%) [4]: 84% and 92% | Population Pyknosed Nuclei (%) [4]: 8% and 13% | Population Tubulin-Different-Phenotype (%) [4]: 36% and 30% | Population Apoptotic (%) [5]: 20% and 45% | Population Fragmented Nuclei (%) [5]: 13% and 11% | Population Healthy Nuclei (%) [5]: 75% and 81% | Population Hoechst High Intensity Objects (%) [5]: 3% | Population Membrane Permeable-Phenotype (%) [5]: 0% | Population Mitochondria Different-Phenotype (%) [5]: 22% and 31% | Population Mitotic Cells (%) [5]: 79% and 55% | Population Normal (%) [5]: 96% and 97% | Population Pyknosed Nuclei (%) [5]: 11% and 7% | Population Tubulin-Different-Phenotype (%) [5]: 14% and 12% | Total Cell Count [5]: 649 and 567 | Population Apoptotic (%) [6]: 60% and 38% | Population Fragmented Nuclei (%) [6]: 18% and 13% | Population Healthy Nuclei (%) [6]: 73% and 79% | Population Hoechst High Intensity Objects (%) [6]: 2% and 4% | Population Membrane Permeable-Phenotype (%) [6]: 2% and 0% | Population Mitochondria Different-Phenotype (%) [6]: 30% and 46% | Population Mitotic Cells (%) [6]: 40% and 61% | Population Normal (%) [6]: 97% and 95% | Population Pyknosed Nuclei (%) [6]: 8% and 6% | Population Tubulin-Different-Phenotype (%) [6]: 31% and 24% | Total Cell Count [6]: 191 and 493
